Laboratory results as given in ChEMBL document CHEMBL4842335, “Discovery of penipanoid C-inspired 2-(3,4,5-trimethoxybenzoyl)quinazolin-4(3H)-one derivatives as potential anticancer agents by inhibiting cell proliferation and inducing apoptosis in hepatocellular carcinoma cells” (Eur J Med Chem, 2021).
Active and inactive are the calls of the source. The rule behind the calls is not given here.

Columns and labels:
[1] = tested on: NCI-H1299; assay: Cytotoxicity against human NCI-H1299 cells assessed as inhibition of proliferation incubated for 72 hrs by MTT assay; type: functional, cell-based; settings: NCI-H1299, 72 h
Outline: (§1)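 Cells plated at 3×10³/well, grown overnight in DMEM + 10% FBS, then exposed to compounds (DMSO stocks; 0.1% DMSO negative control) for 72 h at 37 °C. MTT (5 mg/mL in PBS, added at 10%) for 4 h, formazan dissolved in DMSO, A570 read. Inhibition = (Ac−As)/(Ac−Ab)×100; IC50 by calculator; ≥3 independent repeats.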

[2] = tested on: HCT-116; assay: Cytotoxicity against human HCT116 cells assessed as inhibition of proliferation incubated for 72 hrs by MTT assay; type: functional, cell-based; settings: HCT-116, 72 h; outline: as §1
[3] = tested on: HepG2; assay: Cytotoxicity against human HepG2 cells assessed as inhibition rate at 2.5 uM incubated for 72 hrs by MTT assay relative to control; type: functional
Outline: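 HepG2 exposed to each compound at 2.5 µM-range single concentration for 72 h at 37 °C after overnight attachment in DMEM + 10% FBS; 0.1% DMSO control. MTT 4 h, DMSO solubilisation, A570; inhibition rate = (Ac−As)/(Ac−Ab)×100.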

[4] = tested on: Bel-7402; assay: Inhibition of colony formation in human Bel-7402 cells at 1.6 to 3.2 uM measured after 10 days by crystal violet staining based assay relative to control; type: functional, cell-based; settings: dose 1.6-3.2 µM, time 10.0 day
Outline: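 1000 cells/well seeded, attached overnight in DMEM + 10% FBS, then grown 10 days at 37 °C, 5% CO₂ with 0, 0.2, 0.4, 0.8, 1.6 or 3.2 µM. Fixed in 4% paraformaldehyde 15 min, stained 0.1% crystal violet 30 min, colonies counted; formation rate relative to solvent control.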

[5] = tested on: L02; assay: Cytotoxicity against human L-O2 cells assessed as inhibition of proliferation incubated for 72 hrs by MTT assay; type: cell-based; settings: L02, 72 h
[6] = tested on: HepG2; assay: Induction of cell cycle arrest in human HepG2 cells assessed as accumulation at S phase at 0.8 uM incubated for 48 hrs by flow cytometry (reference value: 28.23%); type: functional
Outline: (§2)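 HepG2 treated 48 h with 0, 0.8 or 1.6 µM (DMSO control); phase distribution by flow cytometry using a cell cycle and apoptosis kit; mean with SD, n = 3.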

[7] = tested on: HepG2; assay: Induction of cell cycle arrest in human HepG2 cells assessed as accumulation at G1 phase at 1.6 uM incubated for 48 hrs by flow cytometry (reference value: 46.88%); type: functional
[8] = tested on: HepG2; assay: Induction of cell cycle arrest in human HepG2 cells assessed as accumulation at G2/M phase at 1.6 uM incubated for 48 hrs by flow cytometry (reference value: 24.89%); type: functional; outline: as §2
[9] = tested on: Bel-7402; assay: Induction of cell cycle arrest in human Bel-7402 cells assessed as accumulation at S phase at 0.8 uM incubated for 48 hrs by flow cytometry (reference value: 28.48%); type: functional
[10] = tested on: Bel-7402; assay: Induction of cell cycle arrest in human Bel-7402 cells assessed as accumulation at G1 phase at 1.6 uM incubated for 48 hrs by flow cytometry (reference value: 46.32%); type: functional
[11] = tested on: Bel-7402; assay: Induction of cell cycle arrest in human Bel-7402 cells assessed as accumulation at G1 phase at 3.2 uM incubated for 48 hrs by flow cytometry (reference value: 46.32%); type: functional
[12] = tested on: Bel-7402; assay: Induction of cell cycle arrest in human Bel-7402 cells assessed as accumulation at S phase at 3.2 uM incubated for 48 hrs by flow cytometry (reference value: 28.48%); type: functional
[13] = tested on: Bel-7402; assay: Induction of cell cycle arrest in human Bel-7402 cells assessed as accumulation at G2/M phase at 3.2 uM incubated for 48 hrs by flow cytometry (reference value: 25.20%); type: functional
[14] = tested on: HepG2; assay: Induction of apoptosis in human HepG2 cells assessed as live cells at 0.8 uM incubated for 48 hrs by Annexin V and dead cell assay kit (reference value: 93.90%); type: functional
Outline: (§3)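 HepG2 cells were grown in DMEM and exposed to 0, 0.8, 1.6 or 3.2 µM test agent or DMSO vehicle for 48 h. Apoptosis was then read on a Muse cell analyzer using an Annexin V & Dead Cell kit, which separates live, early apoptotic, late apoptotic and dead populations. The figure legend gives n = 3 with SEM.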

[15] = tested on: HepG2; assay: Induction of apoptosis in human HepG2 cells assessed as early apoptotic cells at 0.8 uM incubated for 48 hrs by Annexin V and dead cell assay kit (reference value: 4.55%); type: functional; outline: as §3
[16] = tested on: HepG2; assay: Induction of apoptosis in human HepG2 cells assessed as late apoptotic cells at 0.8 uM incubated for 48 hrs by Annexin V and dead cell assay kit (reference value: 1%); type: functional; outline: as §3
[17] = tested on: HepG2; assay: Induction of apoptosis in human HepG2 cells assessed as dead cells at 0.8 uM incubated for 48 hrs by Annexin V and dead cell assay kit (reference value: 0.55%); type: functional; outline: as §3
[18] = tested on: HepG2; assay: Induction of apoptosis in human HepG2 cells assessed as live cells at 1.6 uM incubated for 48 hrs by Annexin V and dead cell assay kit (reference value: 93.90%); type: functional; outline: as §3
[19] = tested on: HepG2; assay: Induction of apoptosis in human HepG2 cells assessed as early apoptotic cells at 1.6 uM incubated for 48 hrs by Annexin V and dead cell assay kit (reference value: 4.55%); type: functional; outline: as §3
[20] = tested on: HepG2; assay: Induction of apoptosis in human HepG2 cells assessed as late apoptotic cells at 1.6 uM incubated for 48 hrs by Annexin V and dead cell assay kit (reference value: 1%); type: functional; outline: as §3
[21] = tested on: HepG2; assay: Induction of apoptosis in human HepG2 cells assessed as early apoptotic cells at 3.2 uM incubated for 48 hrs by Annexin V and dead cell assay kit (reference value: 4.55%); type: functional; outline: as §3
[22] = tested on: HepG2; assay: Induction of apoptosis in human HepG2 cells assessed as late apoptotic cells at 3.2 uM incubated for 48 hrs by Annexin V and dead cell assay kit (reference value: 1%); type: functional; outline: as §3
[23] = tested on: HepG2; assay: Induction of reactive oxygen species generation in human HepG2 cells incubated for 48 hrs by DCFH-DA based fluorescent microscopy; type: functional, cell-based; settings: dose 1.6-3.2 µM
Outline: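 HepG2 cultured 48 h with 0, 0.8, 1.6 or 3.2 µM, washed, loaded with […] DCFH-DA for 20 min at 37 °C in the dark; fluorescence viewed by microscopy.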

[24] = tested on: HepG2; assay: Antitumor activity against human HepG2 cells xenografted in BALB/c mouse assessed as tumor growth inhibition at 8 mg/kg, ip relative to control; type: functional; settings: read-out: TGI
Outline: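 Female BALB/c nude mice (14–17 g) given HepG2 s.c. (1×10⁶/mouse); at 100–200 mm³ tumours, randomised to 3 groups of 5. Daily i.p. dosing at 4 or 8 mg/kg for 20 days; vehicle 15% N-methylpyrrolidone/25% Solutol HS-15/60% saline. Caliper volume twice weekly, TV = width² × length/2; inhibition from volume change versus vehicle group.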

[25] = tested on: HepG2; assay: Induction of apoptosis in human HepG2 cells assessed as increase in cleaved Caspase 3 level at 1.6 to 3.2 uM after 48 hrs by Western blot analysis; settings: dose 1.6-3.2 µM

Structure (SMILES): COc1cc(C(=O)c2nc3ccccc3c(=O)[nH]2)cc(OC)c1OC
- IC50 [1]: 13.9 µM
- IC50 [2]: 5.47 µM
- inhibition at 2.5 µM [3]: 73%
- Activity [4]: Active
- IC50 [5]: 6.01 µM
- Activity [6]: 33.43%
- Activity [7]: 29.17%
- Activity [8]: 35.18%
- Activity [9]: 33.11%
- Activity [10]: 33.07%
- Activity [11]: 26.15%
- Activity [12]: 32.14%
- Activity [13]: 41.71%
- Activity [14]: 91.75%
- Activity [15]: 5.8%
- Activity [16]: 2%
- Activity [17]: 0.45%
- Activity [18]: 80.65%
- Activity [19]: 11.7%
- Activity [20]: 6.7%
- Activity [21]: 22.1%
- Activity [22]: 24.15%
- Activity [23]: Active
- inhibition in vivo at 8 mg/kg [24]: 67.6%
- Activity [25]: Active
